# Myeloid diff MLP: myeloid differentiation induction; 360,000 compounds, 1% hits; ER-HoxA9 myeloid progenitors, lysozyme-GFP differentiation, flow cytometry; calls only at 10 µM;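 active = normalized GFP-positive differentiation at or above the plate's own cutoff, the solvent-only control mean plus 3 SD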;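 note: cells exposed to compound for four days before flow analysis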
# TPT1 inh: blocks Candida albicans tRNA 2'-phosphotransferase | 300,000 compounds, 0.81% hits | recombinant caTPT1, FP RNA substrate dephosphorylation | AID 1962 | inhibition, % at 5 µM;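 active = inhibition above the mean of all tested compounds plus 3 SD, set per screening campaign, cut at about 24% in these data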
# Rpn11 inh: blocks the human proteasome subunit Rpn11 | O00487 | human 26S proteasome, Ub4-pepOG fluorescence polarization; 20S core pre-blocked with epoxomicin | inhibition, % at 20 µM | 360,000 compounds, 0.59% hits | AID 588493;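 active = inhibition at 20 µM, scaled to each plate's controls, above about 33%, limit read from the data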
# Target sequence (O00487 whole entry, looked up): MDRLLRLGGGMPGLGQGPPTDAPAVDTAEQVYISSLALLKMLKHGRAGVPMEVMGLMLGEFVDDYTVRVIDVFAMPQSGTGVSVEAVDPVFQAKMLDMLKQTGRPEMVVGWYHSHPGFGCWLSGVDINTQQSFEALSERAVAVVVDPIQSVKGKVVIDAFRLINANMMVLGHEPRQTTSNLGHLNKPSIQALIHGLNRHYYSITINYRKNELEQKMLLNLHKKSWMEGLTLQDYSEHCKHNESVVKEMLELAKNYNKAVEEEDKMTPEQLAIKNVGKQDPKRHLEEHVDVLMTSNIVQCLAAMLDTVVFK
# CSN deneddyl inh: CSN deneddylation inhibition | Q92905 | Purified CSN, SCF-Nedd8-OG deneddylation, fluorescence polarization | inhibition, % at 12.5 µM | 360,000 compounds, 0.38% hits;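 active = pattern-corrected inhibition above about 35%, with an unprinted fluorescence ratio check between 0.5 and 1.5, limit read from the data, passing the limit was not always enough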
#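 Assay system: purified human Csn5 enzyme expressed in HEK293T cells; measure: % inhibition; also added: SCFSkp2-Nedd8OG substrate at 10 nM final; technique: fluorescence polarization; times: reaction 90 min, room temperature; medium: Tris buffer pH 7.5, NaCl, DTT, Tween-20, trehalose, ovalbumin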
# HNF4A DNA FP: change in binding of human HNF4 alpha to DNA | HNF4a-FITC DNA binding, fluorescence polarization, 1 h | activity change, % at 10 µM | 360,000 compounds, 0.3% hits | AID 1224865; in the data active = activity change above about 30%, passing the limit was not always enough
# TPT1 inh confirm: TPT1 (C. albicans) inhibition, confirmation | 2,400 compounds, 74% hits | inhibition, % at 5 µM | shares compounds with TPT1 inh | recombinant caTPT1, fluorescence polarization, RNase T1 coupled;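 active = inhibition above the primary screen limit, the mean inhibition of all tested compounds plus 3 SD, cut at about 25% in these data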
# RNase T1 inh: blocks Aspergillus oryzae RNase T1, a TPT1 counter-screen | RNase T1 cleavage, fluorescence polarization, 1536-well | 2,400 compounds, 83% hits | shares compounds with TPT1 inh | AID 2153 | inhibition, % at 5 µM;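 active = inhibition above the solvent-only control well mean plus 3 SD, limit set per screening run, cut at about 23% in these data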;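 note: inhibitors block cleavage so intact labeled substrate keeps polarization high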
# Target sequence (P00651 whole entry, looked up): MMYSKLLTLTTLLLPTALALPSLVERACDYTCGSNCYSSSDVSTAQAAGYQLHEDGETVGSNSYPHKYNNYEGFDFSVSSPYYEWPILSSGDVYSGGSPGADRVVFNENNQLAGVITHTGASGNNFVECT
# Rpn11 confirm: Rpn11 inhibition confirmation, single concentration; shares compounds with Rpn11 inh; purified human 26S proteasome, Ub4-pepOG fluorescence polarization; proteasome pretreated with epoxomicin; inhibition, % at 20 µM; 1,900 compounds, 29% hits
# MMP-2 inh: blocks human MMP-2, flagging nonselective RPN11 hits; shares compounds with Rpn11 inh; inhibition, % at 20 µM; 1,900 compounds, 4% hits; recombinant MMP-2, FRET peptide cleavage fluorescence;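 note: human MMP-2 activated beforehand with APMA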
# Thrombin inh: counter-screen for RPN11 inhibitors: inhibition of bovine thrombin | inhibition, % at 20 µM | shares compounds with Rpn11 inh | bovine thrombin cleavage of Ub4-pepOG, fluorescence polarization | 1,900 compounds, 13% hits;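 active = mean inhibition at least 40% at 20 µM, or signal 3 deviations below plate average, so some actives read negative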
# Myeloid diff: compounds promoting myeloid differentiation. shares compounds with Myeloid diff MLP. ER-HoxA9 myeloid progenitors, GFP/Mac1 double-positive flow. calls only. 2,300 compounds, 2% hits. AID 651706;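 active = share of green or green-and-red cells above 9 and 9% in run 1 or 4 and 3% in run 2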
# GFP autofluor: flagged as fluorescent in myeloid differentiation counter-screen; 2,300 compounds, 7.4% hits; fluorescence response, % (no concentration beside the values); ER-HoxA9 myeloid progenitors, no estrogen, GFP autofluorescence flow cytometry; vehicle wells 0%, positive control 100%; AID 651707; shares compounds with Myeloid diff MLP;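 active = over 5% cells positive for green fluorescent reporter, or over 2% positive for both it and APC stain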
# A number is an active result; – = inactive; ? = inconclusive; · = not tested or not shown; + = active, no number. Shown are actives, neighbours in structure and some others; about 2.3% of the full set was active somewhere. Cut-off read from the data, not from the text of the source, unless noted: active = inhibition above about 40%; inactive = the rest.
SMILES,Myeloid diff MLP,TPT1 inh,Rpn11 inh,CSN deneddyl inh,HNF4A DNA FP,TPT1 inh confirm,RNase T1 inh,Myeloid diff,GFP autofluor,others
N#CC1=C(SCC(=O)c2cc3ccccc3oc2=O)NC(=O)C(C#N)C12CCCC2 (stereo not drawn),–,49,·,–,–,30,39,–,–,
Cc1ccc(-c2ccc(/C=C/C(=O)c3ccccc3)o2)cc1,?,48,76,–,–,77,84,·,·,Rpn11 confirm=–;MMP-2 inh=–;Thrombin inh=–
CCN1/C(=C/C=C/C=C/C=C/c2sc3ccccc3[n+]2CC)Sc2ccccc21,–,30,–,–,60,–,29,–,43,
N#C/C(=C\Nc1ccc(Cl)cc1)S(=O)(=O)c1ccccn1,–,–,–,–,–,·,·,·,·,
COc1cc(C(=O)N=c2sc3c(C)ccc(OC)c3n2C)cc(OC)c1OC,–,–,–,–,–,·,·,·,·,
CCN1C(=O)/C(=C2/Sc3ccccc3N2CC)S/C1=N\c1ncn[nH]1,–,36,72,–,–,57,69,·,·,Rpn11 confirm=162;MMP-2 inh=–;Thrombin inh=104
COc1cccc(Cn2c(N)c(C#N)c3nc4ccccc4nc32)c1OC,–,–,38,–,–,·,·,·,·,Rpn11 confirm=–;MMP-2 inh=–;Thrombin inh=–
NC(=S)N/N=C/c1ccc(-c2ccc([N+](=O)[O-])cc2)o1,–,27,–,–,–,36,47,–,–,
COc1cccc(-c2cnc3c(NC(C)=O)cc(-c4ccsc4)cn23)c1,–,·,–,–,–,·,·,·,·,
O=C(NCc1ccc(F)cc1)C(=O)NCC1OCCCN1S(=O)(=O)c1cccs1 (stereo not drawn),–,–,–,–,–,·,·,·,·,
COC(=O)C(Cc1c[nH]c2ccccc12)NC(C)=O (stereo not drawn),–,–,–,–,–,·,·,·,·,
C=CCN1C(=O)C2(NNc3ccccc3O2)c2ccccc21 (stereo not drawn),–,85,·,–,71,103,107,–,95,
COC1=CC(=O)OC(c2ccc(C(F)(F)F)cc2)C1 (stereo not drawn),–,·,·,–,–,·,·,·,·,
O=C1/C(=C\c2cc([N+](=O)[O-])ccc2O)SC(=S)N1Cc1ccc(Cl)cc1,–,43,·,–,–,47,57,–,74,
O=C1COc2ccc(C(=O)NCc3ccc4c(c3)OCO4)cc2N1,–,–,–,–,–,·,·,·,·,
COc1ccccc1CCn1cnc(-c2ccc(OC)c(OC)c2)c1C(C)C,–,·,·,–,–,·,·,–,–,
CCOc1cccc(/C=C(/C#N)c2nc3ccccc3[nH]2)c1OCC(=O)O,–,–,–,–,–,·,·,·,·,
Cc1cc(/C=C2\SC(=S)NC2=O)c(C)[nH]1,–,131,84,–,57,97,108,–,7.3,Rpn11 confirm=45;MMP-2 inh=–;Thrombin inh=–
O=C1C(=Cc2ccco2)CCC1=Cc1ccco1,–,·,·,–,–,·,·,·,·,
CCCn1cnnc1CNC(=O)[C@H]1O[C@@H](n2cnc3c(N)ncnc32)[C@H](O)[C@@H]1O,–,·,–,–,–,·,·,·,·,
O=C(C[n+]1cccc(/C=N/O)c1)NC(=O)Nc1ccccc1,–,·,·,–,–,·,·,·,·,
S=c1[nH]nc(C2CCCCC2)n1/N=C/c1ccc(Br)cc1,–,–,–,–,–,·,·,·,·,
COc1cc(/C=C/c2cc(C(F)(F)F)[nH]c(=O)n2)cc(OC)c1OC,·,·,–,–,–,·,·,·,·,
CCCN1C(=O)/C(=C\C=C2/Sc3ccccc3N2CCO)SC1=S,+,64,–,–,–,42,54,–,6.5,
CCOC(=O)/C(=C/C=C1\Sc2ccccc2N1CC)C(C)=O,–,174,·,–,–,189,170,–,–,
